Series [1] has as its target MBNL1-His6/Biot-(CUG)12 binding. Description: HTRF binding assay of MBNL1-His6 and Biot-. Conditions: for IC50: read-out: IC50 (μM) HTRF, hit confirmation, 12-point 1:3 titration, 0.3 nM – 57.5 μM, 1536-well, duplicates. In short, it runs like this:
(§1)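 Recombinant MBNL1-His6 (IPTG-induced, Ni-agarose purified, desalted, purity-corrected by SYPRO-stained gel) at 20 nM with 20 nM Biot-(CUG)12. Read after 60 min at room temperature, in duplicate points. IC50 from dose-response inhibition fits of three independent experiments.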
In general terms: In TR-FRET formats the signal depends on donor and acceptor labels being close together.

For series [2], the system named is (CAG)20 RNA. Description: RNA degradation assay. Type of series: biochemical. The note with it: 30 min, assay buffer, 37°C, varying compound concentrations (NF449 up to 800 μM). A digest of the protocol:
(§2)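 5′-32P-labelled RNA was gel-purified, denatured at 85°C for 1 min and slow-cooled to 37°C. At 100 pM it was incubated with varying test compound concentrations in Tris-HCl pH 8.0/NaCl/KCl/MgCl2 assay buffer for 30 min at 37°C. The reaction was stopped with 7.5 M urea/20 mM EDTA and analysed on denaturing 12% PAGE.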

The test system of series [3] is (CUG)20 RNA. Briefly: RNA degradation assay. The format is biochemical. Conditions: 30 min, assay buffer, 37°C, varying compound concentrations (NF449 up to 800 μM). A digest of the protocol: as §2
The test system of series [4] is MBNL1-His6/Biot-(CUG)12 binding. Description: AlphaScreen binding assay of MBNL1-His6 and Biot-. Conditions: 1536-well format, 4 ul final volume. A digest of the protocol:
as §1
In general terms: In Alpha technology, singlet oxygen from a donor bead excites a nearby acceptor bead.

Series [5] has as its target (CUG)109 transcript. Description: Filter binding assay of MBNL1 constructs to. The note with it: read-out: KD, (CUG)109 binding affinity. In short, it runs like this: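 5′-32P-labelled RNA was denatured at 85°C for 1 min and slow-cooled to 37°C in Tris-HCl pH 8.0/NaCl/KCl/MgCl2 assay buffer. It was incubated with full-length or truncated recombinant MBNL1 for 30 min at 37°C, then captured on a nitrocellulose/Hybond N+ sandwich by slot-blot. Kd came from a one-site binding model over three independent experiments.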

Where a name gives a salt, the structure may show the parent alone. d = 2'-deoxy (DNA); r = 2'-OH (RNA)

One may read the IC50 as the concentration that gives 50% inhibition. Take `CCCN1C[C@H](CSC)C[C@@H]2c3cccc4[nH]cc(c34)C[C@H]21` [Pergolide methanesulfonate]: in series [1], the IC50 came out at 24.8 µM. In the case of `CN1C[C@H](CNC(=O)OCc2ccccc2)C[C@@H]2c3cccc4c3c(cn4C)C[C@H]21` [Metergoline], the IC50 in series [1] came out at 52 µM.

Regarding `Cl.Cl.Oc1ccc2c3c1O[C@H]1c4[nH]c5c(c4C[C@@]4(O)[C@@H](C2)N(CC2CC2)CC[C@]314)C[C@@]1(O)[C@H]2Cc3ccc(O)c4c3[C@@]1(CCN2CC1CC1)[C@H]5O4` [nor-Binaltorphimine dihydrochloride], the “RNA degradation of (CAG)20” value in series [2] is “significant RNA degradation”. Moreover, the “RNA degradation of (CUG)20” value in series [3] is reported as “significant RNA degradation”. The half-maximal inhibitory concentration (IC50) in series [1] was 21.9 µM. For “ssCAG-21: unlabeled mixed RNA/DNA oligo, sequence 5′-rUrArGrCrArGrCrArGrCrArGrCrArGrCrArGrCTT; positive control competitive inhibitor (UAGCAGCAGCAGCAGCAGCTT; sugars from the 5' end r19 d2, backbone not given here)”, in series [4], the “IC50 of inhibition of MBNL1-(CUG)12 binding, AlphaScreen” value is reported as “comparable to those obtained from the 384-well assays”. The “IC50 of inhibition of MBNL1-(CUG)12 binding, HTRF” value in series [1] (1536-well format, 4 ul final volume) is given as “comparable to those obtained from the 384-well assays”. Take `Cn1ccc2cc(NC(=O)Nc3cccnc3)ccc21` [SB 200646 HCl]: the IC50 in series [1] came out at 55.7 µM. Turning to `O=C(Nc1cc(C(=O)Nc2ccc(S(=O)(=O)O)cc2S(=O)(=O)O)cc(C(=O)Nc2ccc(S(=O)(=O)O)cc2S(=O)(=O)O)c1)Nc1cc(C(=O)Nc2ccc(S(=O)(=O)O)cc2S(=O)(=O)O)cc(C(=O)Nc2ccc(S(=O)(=O)O)cc2S(=O)(=O)O)c1` [NF449 octasodium salt], in series [1], the IC50 worked out at 31 µM. For `CC(O)C(C)OC(=O)[C@@H]1C[C@@H]2c3cccc4c3c(cn4C(C)C)C[C@H]2N(C)C1` (some centres unmarked) [LY-53,857 maleate], the IC50 in series [1] came to 38 µM.

B1: MBNL1-FL: full length recombinant MBNL1 protein (protein, UniProt Q9NR56 1-388, looked up)
chain: MAVSVTPIRDTKWLTLEVCREFQRGTCSRPDTECKFAHPSKSCQVENGRVIACFDSLKGRCSRENCKYLHPPPHLKTQLEINGRNNLIQQKNMAMLAQQMQLANAMMPGAPLQPVPMFSVAPSLATNASAAAFNPYLGPVSPSLVPAEILPTAPMLVTGNPGVPVPAAAAAAAQKLMRTDRLEVCREYQRGNCNRGENDCRFAHPADSTMIDTNDNTVTVCMDYIKGRCSREKCKYFHPPAHLQAKIKAAQYQVNQAAAAQAAATAAAMTQSAVKSLKRPLEATFDLGIPQAVLPPLPKRPALEKTNGATAVFNTGIFQYQQALANMQLQQHTAFLPPVPMVHGATPATVSAATTSATSVPFAATATANQIPIISAEHLTSHKYVTQM
modifications: full-length
The Kd is a measure of binding affinity in units of concentration. For B1, in series [5], the Kd was 0.00692 ± 0.00078 µM.

(Values after paper PMC3280409 (Analytical and Bioanalytical Chemistry, 2012).)
